pIC50: −log10 of the molar value. Active and inactive are the calls of the source. No cut-off for these calls is given here.
Experiments:
Cholinesterase [1] = molecular target: T1, Cholinesterase (Homo sapiens, UniProt P06276); assay: Inhibition of human plasma BuchE by Ellman's method; assay type: cell-free
Cholinesterase [2] = molecular target: T1, Cholinesterase; assay: Inhibition of human plasma BuchE at 100 uM by Ellman's method; assay type: cell-free
Procedure, shortened: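 Ellman assay using human plasma (or purified plasma BuChE) in phosphate buffer pH 8.0 with DTNB (0.5 mM solution); 30 min enzyme–inhibitor preincubation, then BTCI (0.5 mM solution) added and rate read at 405 nm over 5 min. Percent inhibition determined at 100 µM inhibitor; triplicate.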

[3] = molecular target: Acetylcholinesterase (Electrophorus electricus) (UniProt O42275); assay: Inhibition of electric eel AchE at 100 uM by Ellman's method
Sequence of Acetylcholinesterase (Electrophorus electricus) (O42275 24-633 limits assumed): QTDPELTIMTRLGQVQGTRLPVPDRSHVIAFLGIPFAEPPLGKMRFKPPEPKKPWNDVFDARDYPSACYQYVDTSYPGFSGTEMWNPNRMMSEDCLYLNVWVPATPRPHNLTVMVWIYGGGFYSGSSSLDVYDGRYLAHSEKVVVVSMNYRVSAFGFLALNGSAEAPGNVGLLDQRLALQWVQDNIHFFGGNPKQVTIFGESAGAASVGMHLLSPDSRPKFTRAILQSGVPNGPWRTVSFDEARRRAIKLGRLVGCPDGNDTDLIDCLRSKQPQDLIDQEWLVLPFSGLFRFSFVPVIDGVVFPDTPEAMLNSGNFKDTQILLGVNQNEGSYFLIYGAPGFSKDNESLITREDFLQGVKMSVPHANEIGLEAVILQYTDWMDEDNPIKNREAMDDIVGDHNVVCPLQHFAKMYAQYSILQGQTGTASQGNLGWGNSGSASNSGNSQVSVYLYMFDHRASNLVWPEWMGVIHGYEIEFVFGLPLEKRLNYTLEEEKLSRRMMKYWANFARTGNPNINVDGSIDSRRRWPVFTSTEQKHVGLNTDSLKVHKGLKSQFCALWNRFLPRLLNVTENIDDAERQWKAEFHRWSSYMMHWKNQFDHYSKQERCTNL
Procedure, shortened: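 Ellman assay with electric eel AChE and ATCI as substrate, phosphate buffer pH 8.0, DTNB (0.5 mM solution). Enzyme and inhibitor incubated 30 min before substrate addition; absorbance read at 405 nm over 5 min. […] Triplicate.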

[4] = Selectivity ratio of IC50 for electric eel AchE to IC50 for human plasma BuchE
Acetylcholinesterase [5] = molecular target: Acetylcholinesterase (Electrophorus electricus, UniProt O42275); assay: Inhibition of electric eel AchE by Ellman's method
Sequence of Acetylcholinesterase (Electrophorus electricus, UniProt O42275) (O42275 whole entry): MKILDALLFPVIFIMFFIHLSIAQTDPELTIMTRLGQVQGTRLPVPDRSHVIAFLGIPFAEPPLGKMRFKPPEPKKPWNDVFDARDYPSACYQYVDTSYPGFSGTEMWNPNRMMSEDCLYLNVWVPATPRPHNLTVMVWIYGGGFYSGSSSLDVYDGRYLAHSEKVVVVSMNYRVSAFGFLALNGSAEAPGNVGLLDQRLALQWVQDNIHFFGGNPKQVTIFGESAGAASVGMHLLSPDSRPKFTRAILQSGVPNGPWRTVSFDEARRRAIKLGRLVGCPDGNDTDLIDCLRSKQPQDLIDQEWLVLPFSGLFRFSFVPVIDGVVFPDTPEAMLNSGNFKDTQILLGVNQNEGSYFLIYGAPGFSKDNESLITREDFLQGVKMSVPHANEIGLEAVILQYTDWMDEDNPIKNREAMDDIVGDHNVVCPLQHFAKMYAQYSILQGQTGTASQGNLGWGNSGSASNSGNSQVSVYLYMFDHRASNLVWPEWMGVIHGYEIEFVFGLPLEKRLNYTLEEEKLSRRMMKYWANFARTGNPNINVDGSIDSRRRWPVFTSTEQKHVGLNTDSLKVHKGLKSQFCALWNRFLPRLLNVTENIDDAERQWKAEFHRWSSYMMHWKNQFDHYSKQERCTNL

Cholinesterase [6] = molecular target: T1, Cholinesterase; assay: Inhibition of human plasma BuchE after 60 mins by carbamylation assay; assay type: cell-free
Procedure, shortened: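 Purified human plasma BuChE (1.2 × 10^-3 mg/mL) preincubated with inhibitor in buffer in a cuvette for up to 60 min, readings at 0, 5, 10, 20, 30, 40, 50, 60 min; DTNB 0.3 mM and substrate then added, reaction followed at 412 nm for 5 min.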

Acetylcholinesterase [7] = molecular target: Acetylcholinesterase (Homo sapiens, UniProt P22303); assay: Inhibition of human erythrocyte AchE by Ellman's method
Sequence of Acetylcholinesterase (Homo sapiens, UniProt P22303) (P22303 whole entry): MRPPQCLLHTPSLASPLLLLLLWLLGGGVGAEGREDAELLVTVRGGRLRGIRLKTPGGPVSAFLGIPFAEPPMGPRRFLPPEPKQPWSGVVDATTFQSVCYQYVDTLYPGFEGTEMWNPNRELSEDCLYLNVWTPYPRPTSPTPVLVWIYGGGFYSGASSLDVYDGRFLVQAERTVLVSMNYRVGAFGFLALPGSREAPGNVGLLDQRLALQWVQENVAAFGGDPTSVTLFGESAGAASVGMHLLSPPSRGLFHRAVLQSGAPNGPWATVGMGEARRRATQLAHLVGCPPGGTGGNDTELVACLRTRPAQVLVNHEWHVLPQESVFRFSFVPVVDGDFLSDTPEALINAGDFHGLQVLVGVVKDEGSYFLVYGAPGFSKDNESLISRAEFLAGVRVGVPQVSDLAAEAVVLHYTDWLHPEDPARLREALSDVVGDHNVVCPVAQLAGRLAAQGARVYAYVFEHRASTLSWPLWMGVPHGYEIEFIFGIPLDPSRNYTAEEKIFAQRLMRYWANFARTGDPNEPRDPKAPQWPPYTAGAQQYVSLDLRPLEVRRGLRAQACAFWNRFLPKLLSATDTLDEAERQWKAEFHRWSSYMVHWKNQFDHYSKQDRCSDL

Homo sapiens = species on record: Homo sapiens; assay: Selectivity ratio of IC50 for human erythrocyte AchE to IC50 for human plasma BuchE
Cholinesterase [8] = molecular target: T1, Cholinesterase; assay: Inhibition of human plasma BuchE using variable substrate levels by carbamylation assay; assay type: cell-free
Procedure, shortened: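 Time-course carbamylation with purified human plasma BuChE (1.2 × 10^-3 mg/mL), fixed inhibitor concentration, substrate varied 0.5-10 mM; preincubation sampled at 0-60 min intervals, then DTNB 0.3 mM plus substrate added and read at 412 nm for 5 min. Data plotted as ln E/E_T versus time.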

Cholinesterase [9] = molecular target: T1, Cholinesterase; assay: Inhibition of human plasma BuchE in presence of edrophonium by carbamylation assay; assay type: cell-free
Procedure, shortened: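 Carbamylation time course with purified human plasma BuChE (1.2 × 10^-3 mg/mL) and inhibitor at 1 mM in the presence of 5 mM edrophonium; activity sampled over 60 min preincubation, measured with DTNB 0.3 mM and substrate at 412 nm for 5 min.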

Plasma = assay: Stability in 50% human plasma assessed as drug hydrolysis at 10 to 100 uM by HPLC; assay type: ADME, cell-free
Procedure, shortened: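 Pooled citrated human venous plasma diluted with pH 7.4 phosphate buffer to 50%, showing normal adult BuChE activity. Compound added in acetonitrile and incubated at 37 °C. Aliquots taken at intervals, quenched in 2% ZnSO4·7H2O in MeCN-H2O (1:1) plus acetonitrile, vortexed and centrifuged. Supernatant analysed by reversed-phase HPLC with a gradient of pH 2.5 phosphate buffer:acetonitrile, 50:50 to 20:80 over 20 min.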

T1 sequence (P06276 whole entry): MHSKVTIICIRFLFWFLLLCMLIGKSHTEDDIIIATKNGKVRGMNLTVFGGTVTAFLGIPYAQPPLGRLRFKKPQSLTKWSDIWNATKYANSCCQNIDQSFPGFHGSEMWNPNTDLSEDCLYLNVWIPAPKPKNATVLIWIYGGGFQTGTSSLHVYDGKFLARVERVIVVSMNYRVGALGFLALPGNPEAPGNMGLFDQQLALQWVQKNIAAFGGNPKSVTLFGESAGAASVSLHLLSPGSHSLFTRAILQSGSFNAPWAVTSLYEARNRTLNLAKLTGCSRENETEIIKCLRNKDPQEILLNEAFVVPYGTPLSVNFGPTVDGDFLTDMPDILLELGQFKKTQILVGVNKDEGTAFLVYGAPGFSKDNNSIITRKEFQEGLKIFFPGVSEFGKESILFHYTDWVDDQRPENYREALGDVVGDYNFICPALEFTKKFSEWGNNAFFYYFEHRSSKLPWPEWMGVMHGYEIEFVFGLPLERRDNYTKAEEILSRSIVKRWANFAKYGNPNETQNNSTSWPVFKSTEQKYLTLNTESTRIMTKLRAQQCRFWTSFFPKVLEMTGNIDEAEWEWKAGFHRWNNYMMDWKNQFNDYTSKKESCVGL

Compound	pIC50 (Cholinesterase [1])	inhibition (Cholinesterase [2]) [%]	inhibition [3] [%]	Ratio IC50 [4]	pIC50 (Acetylcholinesterase [5])	further results
CCCCCCc1ccc(C(=O)O[C@@H]2CO[C@H]3[C@@H]2OC[C@@H]3OC(=O)NCc2ccccc2)cc1	5.55	–	–	–	–	–
O=C(Nc1cccc(Cl)c1)O[C@H]1CO[C@H]2[C@@H]1OC[C@H]2O[N+](=O)[O-]	–	11	24	–	–	–
O=C(NCc1ccccc1)O[C@H]1CO[C@H]2[C@@H]1OC[C@H]2OC(=O)c1cccnc1	7.24	99	33	1750	–	–
CCNC(=O)O[C@H]1CO[C@H]2[C@@H]1OC[C@H]2O[N+](=O)[O-]	5.41	73	1	–	–	–
O=C(NCc1ccccc1)O[C@H]1CO[C@H]2[C@@H]1OC[C@H]2OC(=O)c1ccc(-c2ccccc2)cc1	7.92	99	89	4190	4.29	–
O=C(Nc1ccccc1)O[C@H]1CO[C@H]2[C@@H]1OC[C@H]2O[N+](=O)[O-]	–	37	23	–	–	–
Cc1ccc(S(=O)(=O)C(=O)O[C@@H]2CO[C@H]3[C@@H]2OC[C@@H]3OC(=O)NCc2ccccc2)cc1	–	25	66	–	–	–
O=C(/C=C/c1ccc(O)cc1)O[C@@H]1CO[C@H]2[C@@H]1OC[C@@H]2OC(=O)NCc1ccccc1	7.14	100	81	821	4.22	–
CCCCNC(=O)O[C@H]1CO[C@H]2[C@@H]1OC[C@H]2O[N+](=O)[O-]	6.05	92	32	1610	2.84	–
O=C(NCc1ccccc1)O[C@H]1CO[C@H]2[C@@H]1OC[C@H]2OC(=O)C1CC1	6.48	97	55	300	–	–
O=C(NCc1ccccc1)O[C@H]1CO[C@H]2[C@@H]1OC[C@H]2OC(=O)c1ccncc1	7.06	97	24	–	–	–
CNC(=O)O[C@H]1CO[C@H]2[C@@H]1OC[C@H]2O[N+](=O)[O-]	5.29	82	67	–	4.76	–
O=C(NCc1ccccc1)O[C@H]1CO[C@H]2[C@@H]1OC[C@H]2OC(=O)OS(=O)(=O)C(F)(F)F	6.44	–	–	–	–	–
O=C(Nc1ccccc1Cl)O[C@H]1CO[C@H]2[C@@H]1OC[C@H]2O[N+](=O)[O-]	–	11	24	–	–	–
CS(=O)(=O)OC(=O)O[C@@H]1CO[C@H]2[C@@H]1OC[C@@H]2OC(=O)NCc1ccccc1	–	9.8	3	–	–	–
O=C(NCc1ccccc1)O[C@H]1CO[C@H]2[C@@H]1OC[C@H]2OC(=O)C1CCCC1	8.22	99	88	9380	4.25	–
O=C(NCc1ccccc1)O[C@H]1CO[C@H]2[C@@H]1OC[C@H]2OC(=O)c1ccc2ccccc2c1	7.49	100	80	1370	4.36	–

Compound	pIC50 (Cholinesterase [1])	inhibition (Cholinesterase [2]) [%]	inhibition [3] [%]	Ratio IC50 [4]	pIC50 (Acetylcholinesterase [5])	further results
O=C(NCc1ccccc1)O[C@H]1CO[C@H]2[C@@H]1OC[C@H]2OC(=O)c1cccc2ccccc12	7.55	99	86	1340	4.42	–
CCC(C)NC(=O)O[C@H]1CO[C@H]2[C@@H]1OC[C@H]2OC(=O)c1ccccc1 (some centres not stated)	7.14	99	31	1390	–	–
O=C(NC1CCCCC1)O[C@H]1CO[C@H]2[C@@H]1OC[C@H]2O[N+](=O)[O-]	5.60	99	30	> 40	–	–
O=C(NCc1ccccc1)O[C@H]1CO[C@H]2[C@@H]1OC[C@H]2O	5.43	95	15	> 27	–	–
O=C(NCc1ccccc1)O[C@H]1CO[C@H]2[C@@H]1OC[C@H]2O[N+](=O)[O-]	7.29	96	35	> 2000	–	pIC50 (Cholinesterase [6]): 8.44
O=C(/C=C/c1ccccc1)O[C@@H]1CO[C@H]2[C@@H]1OC[C@@H]2OC(=O)NCc1ccccc1	6.86	96	82	729	4.25	–
CCCNC(=O)O[C@H]1CO[C@H]2[C@@H]1OC[C@H]2O[N+](=O)[O-]	6.19	93	1	2380	2.82	–
CCC(=O)O[C@@H]1CO[C@H]2[C@@H]1OC[C@@H]2OC(=O)NCc1ccccc1	6.01	97	5	> 100	–	–
CCCCC(=O)O[C@@H]1CO[C@H]2[C@@H]1OC[C@@H]2OC(=O)NCc1ccccc1	6.15	95	4	> 142	–	–
O=C(Nc1ccc(Cl)c(Cl)c1)O[C@H]1CO[C@H]2[C@@H]1OC[C@H]2OC(=O)c1ccccc1	–	38	70	–	–	–
O=C(Nc1ccc(Cl)c(Cl)c1)O[C@H]1CO[C@H]2[C@@H]1OC[C@H]2O[N+](=O)[O-]	–	28	78	–	5.00	–
CC(C)NP(=O)(NC(C)C)OP(=O)(NC(C)C)NC(C)C [TETRAISOPROPYL PYROPHOSPHORAMIDE]	–	–	–	–	5.60	–
CNC(=O)O[C@H]1CO[C@H]2[C@@H]1OC[C@H]2OC(=O)c1ccccc1	6.17	93	54	150	–	–
C=CC[N+](C)(C)c1ccc(CCC(=O)CCc2ccc([N+](C)(C)CC=C)cc2)cc1	–	–	–	–	7.20	–
O=C(NCc1ccccc1)O[C@H]1CO[C@H]2[C@@H]1OC[C@H]2OC(=O)c1ccccc1	8.37	99	21	63300	3.56	pIC50 (Acetylcholinesterase [7]): 3.66; Ratio IC50 (Homo sapiens): 51000; Activity (Cholinesterase [8]): Dose-dependent effect; Activity (Cholinesterase [9]): inactive; Stability (Plasma): Stable
CC(=O)O[C@@H]1CO[C@H]2[C@@H]1OC[C@@H]2OC(=O)NCc1ccccc1	5.39	97	12	> 25	–	–
O=C(Nc1cccc(C(F)(F)F)c1)O[C@H]1CO[C@H]2[C@@H]1OC[C@H]2O[N+](=O)[O-]	–	10	12	–	–	–
